The source made the active and inactive calls. No cut-off for these calls is given here.
Legend:
[1] = tested on: Canis familiaris; test: Toxicity in mongrel dog assessed as change in blood pressure at 17 umol/kg, iv for 10 mins; format: organism-based, Canis lupus familiaris; settings: in vivo
[2] = tested on: Canis familiaris; test: Diuretic activity in mongrel dog assessed as decrease in rate of sodium excretion during 2 hrs period at 17 umol/kg, iv for 10 mins; format: functional, organism-based; settings: Canis lupus familiaris, Urine
Procedure, shortened: (§1)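 Single 17.0 μmol/kg iv dose in 10 mL 0.9% saline, given over 10 min; sodium salts formed with NaHCO3 where needed. GFR from plasma and urine inulin; Na by flame photometry. Changes per kg computed for each 10-min period after dosing minus the predrug period; mean Δ ± SEM, paired comparison, p < 0.05.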

[3] = Metabolic stability in dog urine assessed as ethacrynic acid release after 72 hrs at pH 7 +/- 0.5 by NMR/TLC analysis; format: ADME, tissue-based, Canis lupus familiaris; settings: pH 7, 72 h
[4] = Solubility of the compound in 0.9% saline; format: physicochemical; settings: buffer
[5] = tested on: Canis familiaris; test: Diuretic activity in mongrel dog assessed as decrease in glomerular filtration rate during 2 hrs period at 17 umol/kg, iv for 10 mins; format: functional, organism-based; settings: Canis lupus familiaris, Urine; procedure, shortened: as §1
[6] = tested on: Canis familiaris; test: Inhibition of ethacrynic acid-induced diuresis in mongrel dog assessed as decrease in glomerular filtration rate during 2 hrs period at 17 umol/kg, iv for 10 mins; format: organism-based, Canis lupus familiaris; settings: in vivo
Procedure, shortened: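 Dogs received 17.0 μmol/kg iv over 10 min, and renal parameters were followed for 2 h. Sodium ethacrynate, 3.3 μmol/kg iv in 10 mL saline over 10 min, was then given. Inulin GFR/kg and Na excretion/kg were taken per 10-min period as change from the predrug value; mean Δ ± SEM; paired comparison, p < 0.05.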

[7] = tested on: Canis familiaris; test: Toxicity in mongrel dog assessed as increase in diastolic pressure at 17 umol/kg, iv for 10 mins; format: organism-based, Canis lupus familiaris; settings: in vivo
[8] = tested on: Canis familiaris; test: Toxicity in mongrel dog assessed as increase in systolic pressure at 17 umol/kg, iv for 10 mins; format: organism-based, Canis lupus familiaris; settings: in vivo
[9] = Biotransformation in mongrel dog assessed as ethacrynic acid-cysteine in urine at 17 umol/kg, iv for 10 mins after 2 hrs; format: ADME, organism-based, Canis lupus familiaris; settings: in vivo
Procedure, shortened: (§2)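 Dogs given 17.0 μmol/kg iv in 10 mL 0.9% saline, prepared 3–5 min before dosing and infused over 10 min. Urine collected for 2 h after dosing and freeze-dried in 1-h portions; control urine from nine 10-min predrug periods handled the same way. Residues taken up in H2O and run on cellulose TLC in n-BuOH–C6H6–MeOH–H2O (20:10:12.5:10); spots located by UV and ninhydrin.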

[10] = Biotransformation in mongrel dog assessed as ethacrynic acid-glutathione in urine at 17 umol/kg, iv for 10 mins after 2 hrs; format: ADME, organism-based, Canis lupus familiaris; settings: in vivo; procedure, shortened: as §2

| Structure (SMILES) | Stability [3] | solubility [4] | Drug metabolism [9] | Drug metabolism [10] | Activity [1] | Activity [2] | Activity [5] | Activity [6] | Activity [7] | Activity [8] |
| --- | --- | --- | --- | --- | --- | --- | --- | --- | --- | --- |
| C=C(C)C(=O)c1ccc(OCC(=O)[O-])c(Cl)c1Cl.[Na+] |  |  |  |  |  |  | Active |  | Toxic | Toxic |
| C=C(CC)C(=O)c1ccc(OCC(=O)[O-])c(Cl)c1Cl.[Na+] [ETHACRYNATE SODIUM] |  |  |  |  | Non-toxic |  | Active |  |  |  |
| C=C(CC)C(=O)c1ccc(OCC(=O)[O-])cc1.[Na+] |  |  |  |  | Non-toxic |  | inactive | Non-toxic |  |  |

The next lines start with results.

| Stability [3] | solubility [4] | Drug metabolism [9] | Drug metabolism [10] | Structure (SMILES) | Activity [1] | Activity [2] | Activity [5] | Activity [6] | Activity [7] | Activity [8] |
| --- | --- | --- | --- | --- | --- | --- | --- | --- | --- | --- |
| Stable | soluble |  |  | CN(C)CC(C)(C)C(=O)c1ccc(OCC(=O)O)c(Cl)c1Cl.Cl | Non-toxic | inactive | inactive | Toxic |  |  |
| Unstable | soluble | metabolite_detected | metabolite_detected | CCC(CN(C)C)C(=O)c1ccc(OCC(=O)O)c(Cl)c1Cl.Cl (stereo not given) | Non-toxic |  | Active |  |  |  |
| Stable | soluble |  |  | CCC(CN(C)C)C(=O)c1ccc(OCC(=O)O)cc1.Cl (stereo not given) | Non-toxic |  | inactive | Non-toxic |  |  |

— ChEMBL document CHEMBL3244220, “Diuretic activity of Mannich base derivatives of ethacrynic acid and certain ethacrynic acid analogues” (J Med Chem, 1978)
